Here are results for five compounds from ChEMBL document CHEMBL1131482 (J Med Chem, 1998).

Active and inactive are the calls of the source. Where only a bound is given, the exact number is not on record here.

For assay [1], the system named is K177 cell line. Nature of the assay: Cholinergic interactions was measured with FLIPR device on […] cells and given as Intrinsic activity. Type of assay: functional, Homo sapiens. In a few lines: (§1)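 Cells were plated on poly(ethylenimine)-coated plates and used about 72 h later. Loading was Fluo-3 AM for 1 h at 37 °C, followed by washes in Hepes-salts buffer, pH 7.4. FLIPR recorded Ca2+ fluorescence over 5 min after agonist addition. Responses were normalized to 100 µM nicotine (100%) and unloaded cells (0%), and EC50 and intrinsic activity were derived from concentration-response curves.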

In assay [2] the test system is Mus musculus. Nature of the assay: Minimal dose able to induce a statistically significant increase of the pain threshold, done on mouse; sc. The assay is classed as functional. In a few lines:
(§2)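 Mouse hot plate test (52.5 ± 0.1 °C, 45 s cutoff) after sc dosing, in male Swiss-Webster mice. The value is the lowest dose giving a statistically significant rise in pain threshold. Dunnett's two-tailed test compared treated mice at maximum reaction time with pretest time, P < 0.05.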

The test system of assay [3] is IMR-32. Nature of the assay: Cholinergic interactions was measured with FLIPR device on IMR-32 cells of human neuroblastoma clonal line, given as effective dose. Type of assay: functional, cell-based. The gist of the method:
as §1

For assay [4], the species on record is Mus musculus. The experiment in a line: Analgesic efficacy is expressed as percentage of that epibatidine, done on mouse. Type of assay: functional.
Assay [5] relates to Mus musculus. Nature of the assay: Maximal nontoxic dose of the compound, done on mouse; sc. The assay is classed as functional. In a few lines:
(§3)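 Male Swiss-Webster mice dosed sc. The value is the highest dose causing no visible behavioural change (tremors, convulsions, hypomotility etc.), so that treated mice could not be told apart from untreated ones. Behaviour was scored by the Irwin method in groups of at least 10 animals.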

Assay [6] concerns K177 cell line. Nature of the assay: Cholinergic interactions was measured with FLIPR device on […] cells and given as EC50. The assay is classed as functional, cell-based. The conditions noted are these: Homo sapiens. The gist of the method:
as §1

Assay [7] deals with IMR-32. The experiment in a line: Cholinergic interactions was measured with FLIPR device on cells of IMR-32 human neuroblastoma clonal line and given as Intrinsic activity. The assay is classed as functional. The gist of the method: as §1
Assay [8] relates to TE-671. The experiment in a line: Cholinergic interactions was measured with FLIPR device on TE671 cells and given as Effective dose. Type of assay: functional, cell-based. The note with it: Homo sapiens. In a few lines:
as §1

Assay [9] has as its system TE-671. Nature of the assay: Cholinergic interactions was measured with FLIPR device on TE671 cells and given as Intrinsic activity. Type of assay: functional, Homo sapiens. In a few lines:
as §1

Assay [10] is filed under the species Mus musculus. Nature of the assay: Analgesic efficacy is expressed as percentage of that morphine, done on mouse. Type of assay: functional.
Assay [11] deals with Mus musculus. Nature of the assay: MAD: minimal dose able to induce a statistically significant increase of the pain threshold, done on mouse; sc. The assay is classed as functional. In a few lines:
as §2

In assay [12] the test system is Mus musculus. The experiment in a line: MNTD:Maximal nontoxic dose of the compound, done on mouse; sc. Type of assay: functional. In a few lines:
as §3

In assay [13] the test system is Mus musculus. Nature of the assay: Licking latency was measured before treatment (at dose=40 mg/kg) by using mouse hot plate test. The assay is classed as functional. The gist of the method:
(§4)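 Male Swiss-Webster mice (22-28 g), 23 ± 1 °C, 12-h light/dark cycle. Hot plate at 52.5 ± 0.1 °C. Mice with pre-drug licking latency below 12 s or over 18 s were rejected. Cutoff 45 s. Compound given sc; latency read before dosing and at 15, 30 and 45 min. 5-12 mice per test.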
For orientation: Hot-plate and tail-flick tests time the reaction to a heat stimulus.

Assay [14] deals with Mus musculus. The experiment in a line: Licking latency was measured after 30 min treatment (at dose=40 mg/kg) by using mouse hot plate test. Type of assay: functional. In a few lines: (§5)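 Male Swiss-Webster mice (22-28 g), 23 ± 1 °C, 12-h light/dark cycle, food and water ad libitum. Hot plate at 52.5 ± 0.1 °C with licking latency as read-out and 45 s cutoff. Mice with pre-drug latency below 12 or over 18 s were rejected. Compounds given sc, 5-12 mice per test. Significance was assessed by Dunnett's two-tailed test, P < 0.05.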

Assay [15] relates to Mus musculus. Nature of the assay: Licking latency was measured after 15 min treatment (at dose=40 mg/kg) by using mouse hot plate test. The assay is classed as functional. In a few lines:
as §5

The test system of assay [16] is Mus musculus. The experiment in a line: MAD: minimal dose able to induce a statistically significant increase of the pain threshold, done on mouse; sc; IA= inactive. The assay is classed as functional, organism-based. The gist of the method: as §2
Assay [17] has as its system Mus musculus. Nature of the assay: Licking latency was measured after 30 min treatment (at dose=20 mg/kg) by using mouse hot plate test. Type of assay: functional. In a few lines: as §5
For assay [18], the system named is Mus musculus. Nature of the assay: Licking latency was measured before treatment (at dose=20 mg/kg) by using mouse hot plate test. Type of assay: functional. The gist of the method: as §5
The subject of assay [19] is Mus musculus. Nature of the assay: Licking latency was measured after 15 min treatment (at dose=20 mg/kg) by using mouse hot plate test. The assay is classed as functional. The gist of the method: as §5
The test system of assay [20] is Mus musculus. Nature of the assay: Licking latency was measured after 45 min treatment (at dose=20 mg/kg) by using mouse hot plate test. The assay is classed as functional. The gist of the method:
as §5

For assay [21], the system named is Mus musculus. Nature of the assay: Licking latency was measured after 45 min treatment (at dose=40 mg/kg) by using mouse hot plate test. Type of assay: functional. In a few lines:
as §5

In assay [22] the test system is Mus musculus. The experiment in a line: Licking latency was measured after 30 min treatment (at dose=10 mg/kg) by using mouse hot plate test. Type of assay: functional. The gist of the method: as §5
In assay [23] the test system is Mus musculus. The experiment in a line: Licking latency was measured before treatment (at dose=10 mg/kg) by using mouse hot plate test. Type of assay: functional. The gist of the method: as §5
Assay [24] relates to Mus musculus. The experiment in a line: Licking latency was measured after 15 min treatment (at dose=3 mg/kg) by using mouse hot plate test. Type of assay: functional. The gist of the method:
as §5

In assay [25] the test system is Mus musculus. Nature of the assay: Licking latency was measured after 45 min treatment (at dose=10 mg/kg) by using mouse hot plate test. Type of assay: functional. In a few lines:
as §5

Assay [26] relates to Mus musculus. The experiment in a line: Licking latency was measured after 45 min treatment (at dose=3 mg/kg) by using mouse hot plate test. Type of assay: functional. The gist of the method: as §5
Assay [27] deals with Mus musculus. The experiment in a line: Licking latency was measured before treatment (at dose=3 mg/kg) by using mouse hot plate test. The assay is classed as functional. In a few lines: as §4
Assay [28] deals with Mus musculus. Nature of the assay: Licking latency was measured after 30 min treatment (at dose=3 mg/kg) by using mouse hot plate test. Type of assay: functional. In a few lines:
as §5

In assay [29] the test system is Mus musculus. The experiment in a line: Licking latency was measured after 15 min treatment (at dose=10 mg/kg) by using mouse hot plate test. Type of assay: functional. The gist of the method:
as §5

Assay [30] concerns Mus musculus. Nature of the assay: Licking latency was measured after 45 min treatment (at dose=25 mg/kg) by using mouse hot plate test. Type of assay: functional. The gist of the method: as §5
For assay [31], the system named is Mus musculus. The experiment in a line: Licking latency was measured before treatment (at dose=25 mg/kg) by using mouse hot plate test. The assay is classed as functional. The gist of the method:
as §5

Assay [32] concerns Mus musculus. Nature of the assay: Licking latency was measured after 15 min treatment (at dose=25 mg/kg) by using mouse hot plate test. The assay is classed as functional. The gist of the method: as §5
Assay [33] relates to Mus musculus. The experiment in a line: Licking latency was measured after 30 min treatment (at dose=25 mg/kg) by using mouse hot plate test (*P<0.01). The assay is classed as functional. In a few lines:
as §5

For the compound `Clc1ccc(C2CC3CC[C@H]2N3)cn1` (stereo partly drawn) [EPIBATIDINE], the results for the Intrinsic activity in [1], in [7] and in [9] were 148.1%, 145.6% and 79.5%, respectively. In assay [2], this compound yielded an MAD of 0.001 mg/kg. The EC50 (in general, the concentration needed to bring the measured effect to its halfway point) in assay [3] was determined as 34 nM; in [6] it was 350 nM; in [8], 1260 nM. In addition, the Efficacy in assay [4] turned out to be 100%; in [10], 82%. In assay [5], this compound displayed an MNTD of 0.007 mg/kg.

The compound `CN1CC[C@]23c4c5ccc(O)c4O[C@H]2[C@@H](O)C=C[C@H]3[C@H]1C5` [MORPHINE] yielded an MAD in assay [11] of 2 mg/kg. For the same compound, in [4], the “Analgesic efficacy compared to epibatidine” value is recorded as 122%. Also, the MNTD in assay [12] is 20 mg/kg. In [10], the “Analgesic efficacy compared to morphine” value came out at 100%.

As to `CCC(=O)N1C2CCC1CN(c1ccc(Cl)nn1)C2`, the Licking latency was found to be 14.5 s in assay [13]; 16.4 s in assay [14]; 17 s in [15]; 15.6 s in [17]; 13.8 s in assay [18]; 17.1 s in [19]. Further, the Licking latency is listed as 18 s in assay [20] and 18.4 s in assay [21]. In assay [16], the MAD entry is “inactive”. In assay [12], the MNTD is >60 mg/kg.

`Clc1nccc(N2CC3CCC(C2)N3)n1`: the Licking latency is given as 26 s in [22]; 15.3 s in assay [23]; 21.3 s in assay [24]; 24.3 s in [25]; 16.2 s in [26]; 14.5 s in [27]. In addition, the values for the Licking latency in [28] and in assay [29] were 17.4 s and 31.1 s, respectively. The compound further had an MAD in assay [11] of 3 mg/kg. The “Analgesic efficacy compared to epibatidine” value in assay [4] amounted to 99%. The compound also showed an MNTD in assay [12] of 15 mg/kg. Further, the “Analgesic efficacy compared to morphine” value in assay [10] is 82%.

`Clc1cc(N2CC3CCC(C2)N3)ncn1`: the Licking latency in assay [30] amounted to 39.1 s; in [22], 19.7 s; in [23] it was 13.6 s; in [31], 14.9 s; in assay [32], 39.5 s; in assay [25], 19.6 s. Further, the values for the Licking latency in assay [33] and in assay [29] were 38.5 s and 22.2 s, respectively. The MAD in [11] was found to be 10 mg/kg. Further, in assay [4], the “Analgesic efficacy compared to epibatidine” value is given as 156%. The same compound showed an MNTD in assay [12] of 30 mg/kg. In addition, the “Analgesic efficacy compared to morphine” value in assay [10] is listed as 127%.
